Measurements from paper PMC8451793 (Journal of Orthopaedic Research, 2020).

What was measured:
[1] = system: hMSCs and rTDSCs; test: Tenocyte differentiation, immunostaining for tenocyte markers; assay type: cell-based, human, rat
Outline: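 Cells incubated at 37°C, 5% CO2 with test compound across a dose range or DMSO; rTDSCs treated 4 days (representative images at 1.5 μM). Fixed and immunostained for SCXA, TNMD, TNC, MKX, THBS4 and type I/III collagens; secondary antibody alone as negative control; BMP + FGF as positive control. High-content imaging; percent of total cells marker-positive; n = 4, mean ± SD.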

[2] = system: CLK-mediated phosphorylation of SRSF1, SRSF4, SRSF5, SRSF6 in rTDSCs and hMSCs; test: Western blot of phospho-SRSFs; assay type: cell-based, human, rat
Outline: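 rTDSCs treated with test compound or DMSO for 24 h at 37°C, 5% CO2. Total protein extracted in RIPA buffer. Phospho-SRSF levels detected by Western blot with specific primary and secondary antibodies.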

With `COc1ccc2c(c1)[nH]c1c(C)nccc12` [harmine] the “Potency in promoting tenocyte differentiation relative to SM04755” value [1] was “less potent than SM04755” and the “CLK-mediated phosphorylation of SRSF1, SRSF4, SRSF5 and SRSF6” value [2] was “no effects”.
